Results taken from ChEMBL document CHEMBL1146929, “Biological evaluation of a multi-targeted small molecule inhibitor of tumor-induced angiogenesis” (Bioorg Med Chem Lett, 2006).

Key:
[1] = target: Vascular endothelial growth factor receptor 2 (Homo sapiens, UniProt P35968); experiment: Inhibitory activity against recombinant human KDR
[2] = target: Platelet-derived growth factor receptor (Homo sapiens, UniProt P09619+P16234); experiment: Inhibitory activity against recombinant human PDGFR; format: protein-complex assay
Ephrin type-B receptor 3 = target: T1, Ephrin type-B receptor 3 (Homo sapiens, UniProt P54753); experiment: Inhibitory activity against EphB3
T1 sequence (P54753 whole entry): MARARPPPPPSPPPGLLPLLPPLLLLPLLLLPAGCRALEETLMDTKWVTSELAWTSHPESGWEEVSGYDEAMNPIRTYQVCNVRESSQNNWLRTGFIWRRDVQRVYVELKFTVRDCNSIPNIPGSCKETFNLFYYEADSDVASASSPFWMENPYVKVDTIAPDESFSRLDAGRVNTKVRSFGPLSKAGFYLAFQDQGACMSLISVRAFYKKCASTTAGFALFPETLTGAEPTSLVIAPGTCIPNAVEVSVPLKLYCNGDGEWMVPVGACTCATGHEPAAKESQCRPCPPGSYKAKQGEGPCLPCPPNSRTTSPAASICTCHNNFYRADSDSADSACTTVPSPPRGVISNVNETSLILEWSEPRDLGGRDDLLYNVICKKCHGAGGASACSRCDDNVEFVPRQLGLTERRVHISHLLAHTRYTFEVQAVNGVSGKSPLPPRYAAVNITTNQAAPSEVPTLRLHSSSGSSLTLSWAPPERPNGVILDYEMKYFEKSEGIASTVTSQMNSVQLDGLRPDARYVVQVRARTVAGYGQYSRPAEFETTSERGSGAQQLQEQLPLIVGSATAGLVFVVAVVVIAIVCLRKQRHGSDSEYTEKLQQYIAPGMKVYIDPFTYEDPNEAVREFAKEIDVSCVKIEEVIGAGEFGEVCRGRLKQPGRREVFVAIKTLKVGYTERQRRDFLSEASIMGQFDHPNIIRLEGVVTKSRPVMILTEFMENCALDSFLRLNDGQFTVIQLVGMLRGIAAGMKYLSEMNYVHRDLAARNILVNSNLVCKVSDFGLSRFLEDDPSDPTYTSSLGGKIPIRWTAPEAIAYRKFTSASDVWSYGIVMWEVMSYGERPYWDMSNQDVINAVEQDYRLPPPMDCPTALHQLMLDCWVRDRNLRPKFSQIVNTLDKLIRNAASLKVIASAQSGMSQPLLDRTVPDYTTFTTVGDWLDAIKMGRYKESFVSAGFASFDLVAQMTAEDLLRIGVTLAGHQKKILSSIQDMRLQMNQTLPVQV
Summary of the method: (§1)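 IMAP fluorescence-polarization kinase assay: phosphorylated fluorescent peptide substrate binds immobilized metal beads, giving a measure of kinase activity. Reactions were run with ATP at three times the Km of each kinase.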

[3] = target: cAMP-dependent protein kinase (PKA) (Homo sapiens, UniProt P22694+P17612+P22612); experiment: Inhibitory activity against PKA; format: protein assay; summary of the method: as §1
[4] = target: Mitogen-activated protein kinase 1 (Homo sapiens, UniProt P28482); experiment: Inhibitory activity against Erk2
Mitogen-activated protein kinase 1, sequence (P28482 whole entry): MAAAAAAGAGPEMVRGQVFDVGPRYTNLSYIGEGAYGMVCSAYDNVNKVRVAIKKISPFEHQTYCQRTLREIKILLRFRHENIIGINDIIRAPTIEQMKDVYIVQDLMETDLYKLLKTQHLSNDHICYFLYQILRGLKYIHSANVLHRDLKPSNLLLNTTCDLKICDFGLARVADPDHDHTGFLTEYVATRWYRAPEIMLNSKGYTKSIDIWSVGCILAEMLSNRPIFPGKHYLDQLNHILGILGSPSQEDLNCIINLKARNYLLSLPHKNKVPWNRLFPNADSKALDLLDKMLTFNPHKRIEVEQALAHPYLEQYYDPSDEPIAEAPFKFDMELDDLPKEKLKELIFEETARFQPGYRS
Summary of the method: (§2)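 IMAP homogeneous fluorescence-polarisation kinase assay: phosphorylated fluorescent peptide substrate binds immobilised metal beads, read as kinase activity. Reactions run at ATP three times the Km for each enzyme.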

[5] = target: Protein kinase C alpha type (Homo sapiens, UniProt P17252); experiment: Inhibitory activity against PKC alpha; summary of the method: as §2
[6] = target: Protein kinase C delta type (Homo sapiens, UniProt Q05655); experiment: Inhibitory activity against PKC delta; summary of the method: as §1
Protein kinase C delta type, sequence (Q05655 whole entry): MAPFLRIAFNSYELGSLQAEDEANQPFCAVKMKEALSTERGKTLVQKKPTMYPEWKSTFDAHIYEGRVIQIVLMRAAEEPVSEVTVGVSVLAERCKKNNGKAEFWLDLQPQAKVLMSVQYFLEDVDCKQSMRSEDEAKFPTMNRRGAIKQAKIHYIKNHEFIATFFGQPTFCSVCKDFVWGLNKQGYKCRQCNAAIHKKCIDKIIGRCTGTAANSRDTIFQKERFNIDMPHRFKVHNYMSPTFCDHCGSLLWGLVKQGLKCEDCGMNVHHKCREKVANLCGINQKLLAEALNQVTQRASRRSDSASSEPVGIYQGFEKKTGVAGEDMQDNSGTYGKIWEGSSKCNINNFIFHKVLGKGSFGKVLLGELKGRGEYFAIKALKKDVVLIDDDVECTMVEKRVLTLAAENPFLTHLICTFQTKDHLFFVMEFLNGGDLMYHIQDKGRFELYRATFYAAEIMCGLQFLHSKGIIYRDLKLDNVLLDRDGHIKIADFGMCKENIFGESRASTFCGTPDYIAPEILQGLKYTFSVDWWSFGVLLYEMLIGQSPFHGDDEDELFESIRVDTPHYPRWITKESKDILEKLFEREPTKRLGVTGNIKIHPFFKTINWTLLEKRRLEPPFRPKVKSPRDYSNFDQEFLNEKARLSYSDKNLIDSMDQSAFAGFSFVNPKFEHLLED

[7] = target: Cyclin-dependent kinase 1/cyclin B (Homo sapiens, UniProt P06493); experiment: Inhibition of CDK1/cyclinB; format: protein-complex assay; summary of the method: as §1
[8] = target: T2, Serine/threonine-protein kinase Sgk1 (Homo sapiens, UniProt O00141); experiment: Inhibitory activity against SGK; summary of the method: as §1
T2 sequence (O00141 whole entry): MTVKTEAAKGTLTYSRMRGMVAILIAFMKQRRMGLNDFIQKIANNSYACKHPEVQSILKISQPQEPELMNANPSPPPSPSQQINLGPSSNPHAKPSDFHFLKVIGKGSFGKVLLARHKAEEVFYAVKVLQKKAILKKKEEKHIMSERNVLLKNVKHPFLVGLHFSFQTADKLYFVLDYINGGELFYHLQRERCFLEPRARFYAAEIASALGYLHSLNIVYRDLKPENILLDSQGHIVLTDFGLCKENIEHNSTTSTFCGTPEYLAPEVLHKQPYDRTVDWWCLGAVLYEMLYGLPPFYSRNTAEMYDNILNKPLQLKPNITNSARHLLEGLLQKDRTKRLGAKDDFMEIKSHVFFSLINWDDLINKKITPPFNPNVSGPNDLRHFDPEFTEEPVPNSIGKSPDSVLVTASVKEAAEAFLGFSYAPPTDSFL

[9] = target: RAC-alpha serine/threonine-protein kinase (Homo sapiens, UniProt P31749); experiment: Inhibitory activity against AKT; summary of the method: as §1
RAC-alpha serine/threonine-protein kinase, sequence (P31749 whole entry): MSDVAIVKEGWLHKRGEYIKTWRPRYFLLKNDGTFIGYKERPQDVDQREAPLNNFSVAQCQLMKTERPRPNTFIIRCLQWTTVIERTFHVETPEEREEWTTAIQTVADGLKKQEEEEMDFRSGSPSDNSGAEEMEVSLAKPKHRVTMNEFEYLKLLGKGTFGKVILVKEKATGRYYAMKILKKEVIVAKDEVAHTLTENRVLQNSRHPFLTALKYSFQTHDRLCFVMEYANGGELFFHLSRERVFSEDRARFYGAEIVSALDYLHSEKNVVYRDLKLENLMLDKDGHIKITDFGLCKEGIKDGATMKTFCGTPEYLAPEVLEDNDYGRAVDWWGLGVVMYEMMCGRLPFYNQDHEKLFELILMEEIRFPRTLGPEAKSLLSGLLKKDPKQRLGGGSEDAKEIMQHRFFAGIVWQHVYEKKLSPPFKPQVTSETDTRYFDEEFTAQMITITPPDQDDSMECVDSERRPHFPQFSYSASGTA

HUVEC [10] = experiment: Inhibitory activity against VEGF-induced proliferation of HUVEC cells; format: functional, cell-based; conditions: Homo sapiens
Summary of the method: (§3)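 HUVECs were grown to subconfluence, serum-starved for 24 h, then given compound for 2 h before stimulation with 20 ng/mL VEGF or 5 ng/mL bFGF. BrdU label was added after 20 h with compound. Incorporation was read 4 h later with a peroxidase anti-BrdU antibody and colorimetric detection. IC50 came from a single experiment in duplicate.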

[11] = Volume of distribution in nude mice at 10 mg/kg, iv; format: ADME, organism-based; set-up: dose 10 mg/kg, route intravenous; conditions: mouse, in vivo, read-out: Vdss
Summary of the method: (§4)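 Single doses given iv and orally. Mice (athymic nude) received 10 mg/kg iv, with bleeds at 1, 5, 15, 30 min and 1-24 h, and 50 or 200 mg/kg po, with bleeds at 5 min-24 h. Wistar rats received 5 mg/kg iv through a femoral arterial catheter, with jugular bleeds to 24 h, and 50 or 200 mg/kg po, with bleeds to 48 h. The iv vehicle was 2% DMA/10% PEG400/88% of 40% HPBCD and the oral vehicle 2% Klucel LF/0.1% Tween 80. EDTA plasma was assayed by LC-MS/MS against a calibration of 1-2000 ng/mL.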

[12] = Half life in nude mice at 10 mg/kg, iv; format: ADME, organism-based; set-up: dose 10 mg/kg, route intravenous; conditions: mouse, in vivo; summary of the method: as §4
[13] = Clearance in Wistar rat at 5 mg/kg, iv; format: ADME, organism-based; set-up: dose 5 mg/kg, route intravenous; conditions: in vivo; summary of the method: as §4
[14] = AUC in Wistar rat at 5 mg/kg, iv; format: ADME, organism-based; set-up: dose 5 mg/kg, route intravenous; conditions: plasma; summary of the method: as §4
[15] = Volume of distribution in Wistar rat at 5 mg/kg, iv; format: ADME, organism-based; set-up: dose 5 mg/kg, route intravenous; conditions: in vivo, read-out: Vdss; summary of the method: as §4
[16] = Half life in Wistar rat at 5 mg/kg, iv; format: ADME, organism-based; set-up: dose 5 mg/kg, route intravenous; conditions: in vivo; summary of the method: as §4
[17] = AUC in nude mice at 50 mg/kg, po; format: ADME, organism-based; set-up: dose 50 mg/kg, route oral; conditions: mouse, plasma; summary of the method: as §4
[18] = AUC in nude mice at 200 mg/kg, po; format: ADME, organism-based; set-up: dose 200 mg/kg, route oral; conditions: mouse, plasma; summary of the method: as §4
[19] = Cmax in nude mice at 50 mg/kg, po; format: ADME, organism-based; set-up: dose 50 mg/kg, route oral; conditions: mouse, in vivo; summary of the method: as §4
[20] = Cmax in nude mice at 200 mg/kg, po; format: ADME, organism-based; set-up: dose 200 mg/kg, route oral; conditions: mouse, in vivo; summary of the method: as §4
[21] = Half life in nude mice at 50 mg/kg, po; format: ADME, organism-based; set-up: dose 50 mg/kg, route oral; conditions: mouse, in vivo; summary of the method: as §4
[22] = Half life in nude mice at 200 mg/kg, po; format: ADME, organism-based; set-up: dose 200 mg/kg, route oral; conditions: mouse, in vivo; summary of the method: as §4
[23] = AUC in Wistar rat at 50 mg/kg, po; format: ADME, organism-based; set-up: dose 50 mg/kg, route oral; conditions: plasma; summary of the method: as §4
[24] = AUC in Wistar rat at 200 mg/kg, po; format: ADME, organism-based; set-up: dose 200 mg/kg, route oral; conditions: plasma; summary of the method: as §4
[25] = Cmax in Wistar rat at 50 mg/kg, po; format: ADME, organism-based; set-up: dose 50 mg/kg, route oral; conditions: in vivo; summary of the method: as §4
[26] = Cmax in Wistar rat at 200 mg/kg, po; format: ADME, organism-based; set-up: dose 200 mg/kg, route oral; conditions: in vivo; summary of the method: as §4
[27] = Half life in Wistar rat at 50 mg/kg, po; format: ADME, organism-based; set-up: dose 50 mg/kg, route oral; conditions: in vivo; summary of the method: as §4
[28] = Half life in Wistar rat at 200 mg/kg, po; format: ADME, organism-based; set-up: dose 200 mg/kg, route oral; conditions: in vivo; summary of the method: as §4
Mus musculus [29] = experiment: Inhibition of tumor growth in nude mice implanted with H460a cells at 50 mg/kg, po after 28 days; format: functional; conditions: 672 h
Mus musculus [30] = experiment: Inhibition of tumor growth in nude mice implanted with H460a cells at 100 mg/kg, po after 28 days; format: functional; conditions: 672 h
Mus musculus [31] = experiment: Inhibition of tumor growth in nude mice implanted with H460a cells at 200 mg/kg, po after 28 days; format: functional; conditions: 672 h
Mus musculus [32] = experiment: Inhibition of VEGF-induced corneal angiogenesis in C57/BL6 mice at 50 mg/kg, po after 7 days; format: functional; conditions: C57/BL6, Cornea, 168 h
Summary of the method: (§5)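 VEGF-containing pellets were implanted in the cornea of C57/BL6 mice. Cohorts were dosed orally bid at 12.5, 50 or 200 mg/kg for 7 days, after which the area of corneal angiogenesis (mm2) was quantified against vehicle. Body weight was monitored throughout.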

HUVEC [33] = experiment: Inhibitory activity against bFGF-induced proliferation of HUVEC cells; format: functional, cell-based; conditions: Homo sapiens; summary of the method: as §3
HCT-116 = experiment: Antiproliferative activity against HCT116 by MTT assay; format: functional, cell-based; conditions: Homo sapiens
Summary of the method: (§6)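 Exponentially growing HCT116 or H460a tumor cells were plated and held overnight at 37 C before compound was added. Proliferation was read as MTT formazan formation during a 2.5 h incubation 6 days after plating. IC50 came from a single experiment run in duplicate.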

NCI-H460 = experiment: Antiproliferative activity against H460a by MTT assay; format: functional, cell-based; conditions: Homo sapiens; summary of the method: as §6
[34] = Clearance in nude mice at 10 mg/kg, iv; format: ADME, organism-based; set-up: dose 10 mg/kg, route intravenous; conditions: mouse, in vivo; summary of the method: as §4
[35] = AUC in nude mice at 10 mg/kg, iv; format: ADME, organism-based; set-up: dose 10 mg/kg, route intravenous; conditions: mouse, plasma; summary of the method: as §4
Mus musculus [36] = experiment: Inhibition of VEGF-induced corneal angiogenesis in C57/BL6 mice at 200 mg/kg, po after 7 days; format: functional; conditions: C57/BL6, Cornea, 168 h; summary of the method: as §5

Vascular endothelial growth factor receptor 2, sequence (P35968 whole entry): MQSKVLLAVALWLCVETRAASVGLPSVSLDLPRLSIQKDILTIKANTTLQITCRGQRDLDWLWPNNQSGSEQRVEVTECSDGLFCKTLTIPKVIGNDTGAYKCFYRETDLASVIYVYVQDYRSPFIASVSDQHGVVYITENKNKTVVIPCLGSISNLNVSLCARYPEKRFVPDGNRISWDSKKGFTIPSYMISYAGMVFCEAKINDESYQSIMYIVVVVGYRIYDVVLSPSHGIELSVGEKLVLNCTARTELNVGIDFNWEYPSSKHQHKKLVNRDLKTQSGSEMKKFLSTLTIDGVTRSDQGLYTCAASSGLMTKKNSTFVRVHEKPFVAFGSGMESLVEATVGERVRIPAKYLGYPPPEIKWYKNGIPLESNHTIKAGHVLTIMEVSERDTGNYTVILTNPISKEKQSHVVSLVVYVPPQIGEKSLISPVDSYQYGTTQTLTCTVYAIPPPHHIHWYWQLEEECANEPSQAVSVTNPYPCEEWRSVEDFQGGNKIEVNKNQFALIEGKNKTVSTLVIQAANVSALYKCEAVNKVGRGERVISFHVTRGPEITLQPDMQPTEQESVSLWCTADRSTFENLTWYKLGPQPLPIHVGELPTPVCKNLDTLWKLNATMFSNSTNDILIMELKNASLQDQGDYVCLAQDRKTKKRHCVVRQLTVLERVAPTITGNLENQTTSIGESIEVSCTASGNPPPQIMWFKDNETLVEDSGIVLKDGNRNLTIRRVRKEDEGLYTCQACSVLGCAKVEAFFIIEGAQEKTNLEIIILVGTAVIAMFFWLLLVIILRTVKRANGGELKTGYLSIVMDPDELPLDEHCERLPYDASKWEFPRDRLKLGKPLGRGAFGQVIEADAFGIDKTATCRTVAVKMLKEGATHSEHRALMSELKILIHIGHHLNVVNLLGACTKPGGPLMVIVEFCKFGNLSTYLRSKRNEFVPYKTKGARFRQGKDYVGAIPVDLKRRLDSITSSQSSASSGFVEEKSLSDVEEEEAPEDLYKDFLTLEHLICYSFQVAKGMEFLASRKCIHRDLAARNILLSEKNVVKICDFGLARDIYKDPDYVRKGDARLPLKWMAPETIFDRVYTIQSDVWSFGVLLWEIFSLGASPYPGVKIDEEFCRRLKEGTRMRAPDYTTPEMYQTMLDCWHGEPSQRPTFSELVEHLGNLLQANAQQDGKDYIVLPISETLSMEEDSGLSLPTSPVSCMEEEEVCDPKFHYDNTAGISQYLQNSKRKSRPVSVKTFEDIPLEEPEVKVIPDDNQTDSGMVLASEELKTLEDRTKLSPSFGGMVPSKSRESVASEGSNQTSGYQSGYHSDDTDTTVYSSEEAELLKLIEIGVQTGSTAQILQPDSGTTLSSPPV

## COc1ccc(N2Cc3cnc(Nc4ccc(F)cc4)nc3N(C3CC[C@@H](O)C3)C2=O)cc1 (single isomer, unassigned)
[1]
  IC50: 50 nM
[2]
  IC50: 83 nM
Ephrin type-B receptor 3
  IC50: 1250 nM
[3]
  IC50: 9010 nM
[4]
  IC50: 12600 nM
[5]
  IC50: > 125000 nM
[6]
  IC50: > 125000 nM
[7]
  IC50: > 125000 nM
[8]
  IC50: > 125000 nM
[9]
  IC50: > 125000 nM
HUVEC [10]
  IC50: 35 nM
[11]
  Vd: 1.9 L/kg
[12]
  half-life: 2 h
[13]
  clearance: 32.5 mL/min/kg
[14]
  AUC: 2770 ng·h/mL
[15]
  Vd: 3.7 L/kg
[16]
  half-life: 4.3 h
[17]
  AUC: 96500 ng·h/mL
[18]
  AUC: 260000 ng·h/mL
[19]
  Cmax: 29100 ng/mL
[20]
  Cmax: 82600 ng/mL
[21]
  half-life: 1.9 h
[22]
  half-life: 1.7 h
[23]
  AUC: 40900 ng·h/mL
[24]
  AUC: 285000 ng·h/mL
[25]
  Cmax: 3160 ng/mL
[26]
  Cmax: 10300 ng/mL
[27]
  half-life: 5 h
[28]
  half-life: 7.8 h
Mus musculus [29]
  inhibition in vivo at 50 mg/kg: 78%
Mus musculus [30]
  inhibition in vivo at 100 mg/kg: 87%
Mus musculus [31]
  inhibition in vivo at 200 mg/kg: 95%
Mus musculus [32]
  inhibition in vivo at 50 mg/kg: 67%
HUVEC [33]
  IC50: 149 nM
HCT-116
  IC50: 3000 nM
NCI-H460
  IC50: 2500 nM
[34]
  clearance: 13.8 mL/min/kg
[35]
  AUC: 12100 ng·h/mL
Mus musculus [36]
  inhibition in vivo at 200 mg/kg: 91%
